Bioassay records (PubChem)
Dynein transport = blocks dynein driven cargo transport along microtubules | 0.47% of 220,000 active | 3617.4 mouse cells, GR-EGFP nuclear translocation imaging; test concentration mostly 20 µM; stimulated with dexamethasone, 1 µM; hits give low values | z-score, hits read low | AID 1381;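 active means plate z-score of nuclear minus cytoplasmic receptor signal below a set negative limit, without overly bright fluorescence or cell loss, cut at about -3.5 in these data, passing the limit was not always enough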;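 further: z-score of nuclear minus cytoplasmic ring GR-EGFP intensity difference per well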
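Medium: Induction medium lacking tetracycline, stripped serum | Probe or stimulus: 1.0 µM final dexamethasone stimulus | Schedule: 48 h induction, then 1 h compound, then 30 min agonist, 37 °C | Signal: Automated 10x imaging of fixed Hoechst-stained cells | Evaluation: Per-cell GR-EGFP intensity, nucleus versus surrounding cytoplasmic ring, well-averaged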
Autophagy mod = alters autophagy in cells; MEF GFP-LC3 puncta imaging; test concentration mostly 10 µM; calls only at 10 µM (by protocol); 0.98% of 190,000 active; AID 463193;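 active means percentage of spot-positive cells more than 3 SD above its plate mean, without a fluorescence outlier flag or 80% toxicity; inconclusive means no clear call, values can overlap the other calls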;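 further: spot-positive cell cutoff set from DMSO-treated cells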
HCT116 PTEN-null = PTEN-deleted cell growth suppression; HCT116 PTEN-null viability, CellTiter-Glo, 60 h; hits give low values; viability, % at 10 µM; 1.2% of 140,000 active; AID 827;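 active means viability at or below a set limit, 4 SD under the median of all tested compounds, cut at about 3.7% in these data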;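 further: PTEN knockout HCT116 line with beta catenin targeted HCT116 as companion control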
HCT116 bCat-KO = beta-catenin-lacking colon tumor cell growth suppression; 1.5% of 140,000 active; AID 818; HCT116 beta-catenin knockout viability, CellTiter-Glo, 60 h; hits give low values; viability, % at 10 µM;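 active means viability at or under a set limit, the compound median less 4 SD, cut at about 6% in these data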;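 further: 0% = Hyamine 1622 control at 20 µM and 100% = untreated cell control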
sdo1 growth = restores growth of sdo1-depleted yeast. S. cerevisiae sdo1-depleted JHY4D growth rescue, OD600 30 h; hits give high values; pdr5 snq2 efflux-pump mutant strain. z-score at 10 µM. 0.21% of 140,000 active. AID 817;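 active means z-score above 3 at both the 24 hr and the 30 hr optical density reads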;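 further: z-score against mean and SD of all compound wells on the same plate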
Dynein confirm = dynein cargo transport inhibition, confirmation; calls only at 20 µM; 69% of 1,000 active; 3617.4 GR-EGFP nuclear translocation imaging, dexamethasone-induced; AID 463116; shares compounds with Dynein transport;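 active means inhibition of receptor movement into the nucleus at or above a set limit in both runs, with normal cell brightness and cell count; inconclusive means limit reached in only one run, brightness and count normal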;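 further: dexamethasone at 1 µM final in well for 30 min; nuclear minus cytoplasmic GR-EGFP mean intensity difference in channel 2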
Numbers without * were called inactive. Sampled rows, rich in hits. Any-hit rate of the full collection: about 2.2%.

What do the screens show for `CC(C)c1cc(C(=O)O)n(-c2ccccc2)n1`?
Dynein transport: -0.25; Autophagy mod: inactive; HCT116 PTEN-null: 102; HCT116 bCat-KO: 99; sdo1 growth: -0.15

How did CC(=O)Nc1c(C(N)=O)oc2ccc(Cl)cc12 do in these assays?
Dynein transport: 0.53

How did Cc1ccc(C(C)C)c(OCC(=O)NN=C(CCl)CCl)c1 do in these assays?
Dynein transport: -4.6*; Dynein confirm: active

How did OC1CCN(c2cc(-c3ccccc3)nc3cc(-c4ccc(F)cc4)nn23)CC1 do in these assays?
Dynein transport: -0.12; Autophagy mod: inactive

Results for COc1ccc(NC(=O)CC23CC4CC(CC(C4)C2)C3)cn1 ?
Dynein transport: -1.2; Autophagy mod: inactive

What do the screens show for `COc1ccc(C(=O)OCC(=O)c2ccc(C3CCCCC3)cc2)cc1`?
Dynein transport: -0.35; Autophagy mod: inactive; HCT116 PTEN-null: 47; HCT116 bCat-KO: 36; sdo1 growth: -0.12

Results for N#C/C(=C/c1ccc(N2CCOCC2)o1)c1ccc(Cl)cc1 ?
Dynein transport: -9.1; Autophagy mod: active; HCT116 PTEN-null: 63; HCT116 bCat-KO: 65; sdo1 growth: -2.4; Dynein confirm: inactive

What do the screens show for `CN(C(=O)Nc1ccccc1)C1CCS(=O)(=O)C1` (centres undefined)?
Dynein transport: 0.07; Autophagy mod: inactive; HCT116 PTEN-null: 100; HCT116 bCat-KO: 91; sdo1 growth: 0.65

How did CCN(CC)S(=O)(=O)c1cc(NC(=O)Cn2ncc(Cl)c(Cl)c2=O)ccc1C do in these assays?
Dynein transport: -4.5*; Dynein confirm: active

Results for Cc1cc(C)c2c(=O)n(CC(=O)NC3CCCC3)sc2n1 ?
Dynein transport: -4.2*; Dynein confirm: active

What do the screens show for `O=C(OCCN1C(=O)c2cccc3c(N4CCOCC4)ccc(c23)C1=O)c1ccc(Cl)cc1Cl`?
Dynein transport: -11; Autophagy mod: active; HCT116 PTEN-null: 9; HCT116 bCat-KO: 10; sdo1 growth: 0.15; Dynein confirm: active

Results for CCCCCC1CC(CC#CCN2CCOCC2)C(=O)O1 (centres undefined) ?
Dynein transport: -1.2; Autophagy mod: inactive; HCT116 PTEN-null: 82; HCT116 bCat-KO: 80; sdo1 growth: -0.17

What do the screens show for `O=c1c(/C=N/N2CCOCC2)c(C(F)(F)F)[nH]n1-c1ccccc1`?
Dynein transport: -0.44; Autophagy mod: inactive

How did Cc1cc(C)n(-c2cccc(F)n2)n1 do in these assays?
Dynein transport: 0.36; Autophagy mod: inactive

What do the screens show for `COc1ccc(-c2cc(C(F)(F)F)nc(SCC(=O)NCCCN3CCOCC3)n2)cc1`?
Dynein transport: 1.3; Autophagy mod: inactive

How did COc1ccc(OC)c(CCNC(=O)Cn2sc3nc(C)cc(C)c3c2=O)c1 do in these assays?
Dynein transport: -4.1*; Autophagy mod: inactive; HCT116 PTEN-null: 1.9*; HCT116 bCat-KO: 1.9*; sdo1 growth: -0.48; Dynein confirm: active

How did O=C(NC1CCCC1)C(c1ccc(F)cc1)N(Cc1ccc(F)cc1)C(=O)CCl (centres undefined) do in these assays?
Dynein transport: -4.4*; Autophagy mod: inactive; HCT116 PTEN-null: 81; HCT116 bCat-KO: 83; sdo1 growth: -1.3; Dynein confirm: active

What do the screens show for `CC(C)(C)OC(=O)NCCc1nnc(SCc2ccccc2Cl)o1`?
Dynein transport: -1; Autophagy mod: inactive; HCT116 PTEN-null: 79; HCT116 bCat-KO: 88; sdo1 growth: -0.87

How did C=CC(c1ccccc1)C(C(=O)c1ccccc1)N(C)C (centres undefined) do in these assays?
Dynein transport: 0.54; Autophagy mod: inactive

How did CCOC(=O)c1ccc(NC(=O)c2ccc(NC(=O)c3ccccc3)cc2)cc1 do in these assays?
Dynein transport: 0.57; Autophagy mod: inactive; HCT116 PTEN-null: 88; HCT116 bCat-KO: 71; sdo1 growth: -1.2

What do the screens show for `Cn1cccc1C(=O)NC(=O)COC(=O)c1cc(Cl)ccc1[N+](=O)[O-]`?
Dynein transport: -0.081

What do the screens show for `O=C(CCN1CCc2ccccc2C(c2ccccc2)C1)c1ccc2c(c1)OCCO2` (centres undefined)?
Dynein transport: -1; Autophagy mod: inactive; HCT116 PTEN-null: 42; HCT116 bCat-KO: 71; sdo1 growth: 0.41

Results for Clc1ccc(-c2csc3ncnc(Cl)c23)cc1 ?
Dynein transport: -4*; Autophagy mod: inactive; HCT116 PTEN-null: 77; HCT116 bCat-KO: 76; sdo1 growth: -1.4; Dynein confirm: active

What do the screens show for `Cc1cc(-c2cccs2)c2c(N)c(C(=O)c3ccc4c(c3)OCO4)sc2n1`?
Dynein transport: -11; Autophagy mod: active; HCT116 PTEN-null: 81; HCT116 bCat-KO: 90; sdo1 growth: -0.91; Dynein confirm: inconclusive

Results for O=C(c1ccccc1)c1cc(Cl)ccc1N1C(=O)C=CC1=O ?
Dynein transport: -4.5*; Autophagy mod: inactive; Dynein confirm: active

Results for CCCCCc1nc2ccccc2c(=O)n1N ?
Dynein transport: 2; Autophagy mod: inactive; HCT116 PTEN-null: 85; HCT116 bCat-KO: 96; sdo1 growth: -1.6

How did C=CCNc1cnn(CC(C)=O)c(=O)c1Br do in these assays?
Dynein transport: -0.13; Autophagy mod: inactive; HCT116 PTEN-null: 101; HCT116 bCat-KO: 96; sdo1 growth: 0.63

How did COC(=O)C1=C(C)N(Cc2ccco2)C(=O)/C1=C\c1ccc([N+](=O)[O-])cc1 do in these assays?
Dynein transport: -3.6*; Autophagy mod: inactive; Dynein confirm: active

How did O=[N+]([O-])/C=C/c1cn(Cc2ccc(Cl)cc2)c2ccccc12 do in these assays?
Dynein transport: -3.7*; Autophagy mod: inactive; HCT116 PTEN-null: 1.9*; HCT116 bCat-KO: 10; sdo1 growth: -1.9; Dynein confirm: inactive

What do the screens show for `COc1ccc(Nc2nnc(-c3ccc(O)cc3)c3ccccc23)cc1`?
Dynein transport: -0.88; Autophagy mod: inactive

Results for c1cncc(-c2nc(-c3ccco3)cs2)c1 ?
Dynein transport: -4.5*; Autophagy mod: inactive; HCT116 PTEN-null: 101; HCT116 bCat-KO: 97; sdo1 growth: 0.15; Dynein confirm: inactive

How did COc1cc(SC)ccc1C(=O)Nc1ccc(Br)cn1 do in these assays?
Dynein transport: 0.15

Results for COc1ccc(C(C(=O)NC2CCCCC2)N(C(=O)CCl)c2cccc(Cl)c2)cc1 (centres undefined) ?
Dynein transport: -3.9*; Autophagy mod: inactive; HCT116 PTEN-null: 1.6*; HCT116 bCat-KO: 2.3*; sdo1 growth: -0.88; Dynein confirm: active

What do the screens show for `Cc1ccccc1C(=O)OCc1cnc(Cl)s1`?
Dynein transport: 0.0099; Autophagy mod: inactive

What do the screens show for `CCOC(=O)c1c(C)sc2c1N(C(=O)CCl)c1cc(Cl)ccc1S2`?
Dynein transport: -4*; Autophagy mod: active; HCT116 PTEN-null: 2.2*; HCT116 bCat-KO: 2.3*; sdo1 growth: -0.83; Dynein confirm: active
